Measurements from the RNAGym collection of RNA variant scans (doi:10.1126/science.aae0568).
Variants at the floor of the assay were thinned out.

B1: tRNA (parent)
chain: GUUCCGUUGGCGUAAUGGUAACGCGUCUCCCUCCUAAGGAGAAGACUGCGGGUUCGAGUCCCGUACGGAACG

Variants of: B1
Assay: yeast fitness relative to wild type (ratio to wild type); higher = fitter; tRNA-Arg(CCU), competitive growth, 37 C, YPD
In short: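 Variants of the tRNA-Arg(CCU) gene, chemically synthesised with a 3% per-site mutation rate at 69 sites, were placed at the native genomic locus in Saccharomyces cerevisiae. The pooled strains were competed in YPD at 37°C for 24 hours in six parallel replicates. Gene amplicons from the start population and from each end population were read by 100-nucleotide paired-end sequencing. Darwinian fitness relative to wild type came from changes in genotype frequencies; genotypes needed ≥ 100 starting reads, and estimates < 0.5 were set to 0.5.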

| Variant | yeast fitness |
| --- | --- |
| GUUCCGUUGGCGUAAUGGUAACGCCUCUACCUCCUAAGGAGAAGACUGCGGAUUCGAGUCCCGUGCGGAACG [G25C C29A G52A A65G] | ≤ 0.5 |
| GUUCCGUUGGCGUAAUGGUAACGCUUCUCCCUCCUAAGGAGAAGACUGCGGGUUCGAGUCCCGGACGGAACG [G25U U64G] | 0.788 |
| GUUCCGUUGGCGUAAUGGUAACGCCUCUCCCUCCUAAGGAGAAGACUGCGGGAUCGUGUCCCGUUCGGAACG [G25C U53A A57U A65U] | ≤ 0.5 |
| GUUCCGUUGGCGUAAUGGUAACGCGAUUCCCUCCUAAGGAGAAGACUGCGGGUUCGAGCCCCGUGCGGAACG [U26A C27U U59C A65G] | 0.65 |
| GUUCCGUUGGCGUAAUGGUAACGCGACUCCCUCCUAAGGAGAUGACUGCGGGUUCGAGUCCCGUACGGAACG [U26A A43U] | 0.937 |
| GUUCCGUUGGCGUAAUGGUAACGCCUCUCCCUGCUAAGGAGAAGACUGCGGGUUCGAGUCGCGUACGGAACG [G25C C33G C61G] | ≤ 0.5 |
| GUUCCGUUGGCGUAAUGGUAACGCCUGUCCCUCCCAAGGAGAAGACUGCGGGUUCGAGUCCCGUACGGAACG [G25C C27G U35C] | ≤ 0.5 |
| GUUCCGUUGGCGUAAUGGUAACGCGACUCUUUCCUACGGAGAAGACUACGGGUUCGAGUCCCGUACGGAACG [U26A C30U C31U A37C G48A] | ≤ 0.5 |
| GUUCCGUUGGCGUAAUGGUAACGCCUCACCCUCCUAAGGAGAAGACUGCGAGUUCGAGUCCCGUACGGAACG [G25C U28A G51A] | 0.604 |
| GUUCCGUUGGCGUAAUGGUAACGCGACUCCCUACUAAGGAGAAGACUGCGGGUUCGAGUCCCGUACGGAACG [U26A C33A] | 0.689 |
| GUUCCGUUGGCGUAAUGGUAACGCCUCUCCCUCUUAAGGAAAAGACUGGGGGUUCGAGUCCCGUACGGCACG [G25C C34U G41A C49G A69C] | ≤ 0.5 |
| GUUCCGUUGGCGUAAUGGUAACGCGACUCCCUCCUAAGGUGAAGACUGCGGGUUCGAGUCCCGUACGGAACG [U26A A40U] | 0.809 |
| GUUCCGUUGGCGUAAUGGUAACGCCUCCCCCUCCUAAGGAGAAGACUGCGGGUUCGAGUCCCGUACGGUACG [G25C U28C A69U] | 0.532 |
| GUUCCGUUGGCGUAAUGGUAACGCGACUCCCUCCUAAGGAGAAGACUGCGGGUUCGAGUCCCGUACGGAUCG [U26A A70U] | 0.876 |
| GUUCCGUUGGCGUAAUGGUAACGCCGCUCCCUCCUAAGGAGAAGACUGCGGGUUCGAGUUCGGAACGGUACG [G25C U26G C60U C62G U64A A69U] | ≤ 0.5 |
| GUUCCGUUGGCGUAAUGGUAACGCGACUCCCUCCUAAGGAGAAGAGUGCGGGUUCGAGUCUCGUACGGAACG [U26A C46G C61U] | 0.699 |
| GUUCCGUUGGCGUAAUGGUAACGCGACUCCCUCCUAGGGAGAAGACUGCGGGUUCGAGUCCCGUAAGGAACG [U26A A37G C66A] | ≤ 0.5 |
| GUUCCGUUGGCGUAAUGGUAACGCGACUCCAUCCUAAGGAGAAGUCUGCGGGUUCGAGUCCCGUACGGAACG [U26A C31A A45U] | 0.563 |
| GUUCCGUUGGCGUAAUGGUAACGCGACUCCCUCCUAAGGAGAAGACUGUGGGUUCAAGUCCCGUACGGAACG [U26A C49U G56A] | 0.706 |

| Variant | yeast fitness |
| --- | --- |
| GUUCCGUUGGCGUAAUGGUAACGCCUCUACCUCCUAAGGAGAAGACUACGGGGUCGAGUCCCGUACGGAACG [G25C C29A G48A U53G] | ≤ 0.5 |
| GUUCCGUUGGCGUAAUGGUAACGCCUCUACCUCCUAAGGAGAAGACUGCGGAUUCGAGUCCCGUACGGAACG [G25C C29A G52A] | 0.505 |
| GUUCCGUUGGCGUAAUGGUAACGCCUCUCCGUCGUAAGGAAAAGACUGCGGGUUCGAGUCUCGUACGGUACG [G25C C31G C34G G41A C61U A69U] | ≤ 0.5 |
| GUUCCGUUGGCGUAAUGGUAACGCGAAUCCCUCCUAAGGAGAAGACUGCGGGUCCGAGUCCCGUACGGAACG [U26A C27A U54C] | ≤ 0.5 |
| GUUCCGUUGGCGUAAUGGUAACGCCUCUCCUUCCUAAGGAGAAGAUUGCGGGUUCGAGUCCCGUACGGAACG [G25C C31U C46U] | 0.684 |
| GUUCCGUUGGCGUAAUGGUAACGCCUCUCCCUCCUAAGGAGAAGACUGCGGGUUCGAGUCUCGUACGGAACG [G25C C61U] | 1.1 |
| GUUCCGUUGGCGUAAUGGUAACGCCUCUCCCUCCUAAGGAGAAGACUGCGGGUUCGAGACCCGUACGGAACG [G25C U59A] | 0.804 |
| GUUCCGUUGGCGUAAUGGUAACGCCUCUCCCUCCUAAGGAGAAGACUGCAGGUUCGAGUCCGGUACGGAACG [G25C G50A C62G] | 0.897 |
| GUUCCGUUGGCGUAAUGGUAACGCGACUGCCUCCUAAGGAGAGGUCUGCGGGUUCGAGUCCCGUUCGGAACG [U26A C29G A43G A45U A65U] | ≤ 0.5 |
| GUUCCGUUGGCGUAAUGGUAACGCGACUCCCUCCUAAGGAGAAGAGUGCGGGUUCGAGUCCCGUACGGAACG [U26A C46G] | 0.973 |
| GUUCCGUUGGCGUAAUGGUAACGCGACUCCCUCAUAAGGAGAAGACUGCGGGUUCGAGUCCCGUACGGAACG [U26A C34A] | 0.592 |
| GUUCCGUUGGCGUAAUGGUAACGCGACUACCUCCUAAGGAGAAGUCUGCGGGUUCGAAUCCCGUACGGAACG [U26A C29A A45U G58A] | ≤ 0.5 |
| GUUCCGUUGGCGUAAUGGUAACGCGACUCCCUCCUGAGGAGAAGACUGCGGGUUCGAGUCCCGUACGGAUCG [U26A A36G A70U] | 0.584 |
| GUUCCGUUGGCGUAAUGGUAACGCCUCUCCCUCCCAAGGAGAAGACUGCGGGUUCGACUCCCGUACGGAACG [G25C U35C G58C] | 0.558 |
| GUUCCGUUGGCGUAAUGGUAACGCCUUUCCCUCCUAAGGAGAAGACUGCGGGUUCGAGUCGCGUACGGAACG [G25C C27U C61G] | 0.502 |
| GUUCCGUUGGCGUAAUGGUAACGCCUCUCCCUCCCAAGGAGAAGACUGCGGGUUCGAGACCCGUACUGCACG [G25C U35C U59A G67U A69C] | ≤ 0.5 |
| GUUCCGUUGGCGUAAUGGUAACGCGACUCACUCCUAAGGAGAAGACUGCGGGUUCGAGUCCCGUACGGAACG [U26A C30A] | 0.768 |
| GUUCCGUUGGCGUAAUGGUAACGCGACUACGUCCUAAGGAGAAGACUGCGGGUUCGAGUCCCGUCCGGAACG [U26A C29A C31G A65C] | 0.566 |
